Assay [1] addresses T1, Sonic hedgehog protein (Homo sapiens, UniProt Q15465). The assay can be described thus: Inhibition of human SHH pathway in mouse S12 cells assessed as GLI-mediated transcriptional activity after 48 hrs by luciferase reporter gene assay in presence of 0.5 mg/mL human alpha-1-acid glycoprotein. In a few lines: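 Mouse C3H10T1/2-derived S12 cells carrying a stably integrated GLI-luciferase reporter. Grown in high-glucose DMEM with 10% FBS, replated, then switched to 0.5% FBS to induce cilia. Shh, human AAG (0, 0.5, 1 or 5 mg/mL) and compound added. Luciferase (Dual-Glo) read after 48 h. Mean of four experiments ±SD.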
For orientation: A reporter such as luciferase makes a cellular process visible.

For assay [2], the target named is T1, Sonic hedgehog protein. The assay can be described thus: Inhibition of human SHH pathway in mouse S12 cells assessed as GLI-mediated transcriptional activity after 48 hrs by luciferase reporter gene assay.

SMILES strings stand for the structures.

T1 sequence (Q15465 24-197 limits assumed): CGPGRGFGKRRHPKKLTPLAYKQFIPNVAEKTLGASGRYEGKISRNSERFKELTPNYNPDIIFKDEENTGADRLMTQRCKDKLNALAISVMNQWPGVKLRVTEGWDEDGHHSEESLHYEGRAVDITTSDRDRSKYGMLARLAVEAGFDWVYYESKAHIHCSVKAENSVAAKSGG

`CS(=O)(=O)c1ccc(C(=O)Nc2ccc(Cl)c(-c3ccccn3)c2)c(Cl)c1` [2-chloro-N-(4-chloro-3-(pyridin-2-yl)phenyl)-4-(methylsulfonyl)benzamide]: the half-maximal inhibitory concentration (IC50) amounted to 1750 nM on Sonic hedgehog protein [1] and 15 nM at Sonic hedgehog protein [2].

As usually defined, the IC50 is the concentration at which inhibition is half-maximal.

The values above are taken from BindingDB's records for doi:10.1021/jm1008924 (Genentech, 2011).
